Assay results from publication PMC10619633 (Chemical Science, 2023).

Tests used:
[1] = Octanol/PBS partition coefficient; format: physicochemical; conditions: room temperature, PF6- salts
How it was run: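 Partitioning measured between octanol and PBS; PBS replaced water to limit pH effects on log P. Complexes were tested as PF6− salts, whereas the biological assays used chloride salts.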

RPE-1 cells = assay: Dark cytotoxicity, resazurin assay, non-cancerous RPE-1; format: cell-based; conditions: read-out: Cytotoxicity IC50 Dark, RPE-1, normoxia (20%)
Solubility in water = format: physicochemical
[2] = Spectroscopic properties and 1O2 quantum yield in MeCN; format: physicochemical; conditions: for Φ Δ (1O2 quantum yield): irradiation at 450 nm, [Ru(bpy)3]Cl2 as reference
A549 cells [3] = assay: Cellular uptake inhibition by acetazolamide pre-incubation, ICP-MS; format: cell-based, Human; conditions: A549, complex 5 μM 4 h, acetazolamide 50 μM 2 h pre-incubation
A549 cells [4] = assay: Cellular fraction; format: cell-based, Human; conditions: A549, 24 h co-incubation, nuclei/cytoplasm isolated, ICP-MS
How it was run: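 Test complexes were incubated with A549 cells for 24 h. Nuclei and cytoplasm were then isolated, and each fraction was analysed by ICP-MS for Ru or Os content to give the distribution between compartments. Experiments were done in triplicate.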

A549 cells [5] = assay: Cellular uptake by ICP-MS; format: cell-based, Human; conditions: A549, 5 μM, 4 h
How it was run: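 Test Os(II) complexes were added at 5 μM to A549 cells for 4 h under normoxic or hypoxic conditions. Uptake was quantified by ICP-MS from the cellular Ru/Os concentration. Experiments were done in triplicate.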

Molecule	log P (octanol/PBS partition coefficient) [1]	IC50 (RPE-1 cells)	solubility in water (Solubility in water)	Φ em (luminescence quantum yield) [2]	λ em (emission maximum) [2]	τ (fluorescence lifetime) [2]	Φ Δ (1O2 quantum yield) [2]	impact of acetazolamide pre-incubation on cellular uptake (A549 cells [3])	fraction localized within the cytoplasm (A549 cells [4])	cellular uptake under hypoxic compared to normoxic conditions (A549 cells [5])
[Ru(Bphen)2(bpy-(NH CH 2CH2NH2)2-L2)]2+(2 P F 6-).(L= N4-Succinoylsulfanilamide) [complex 6]	greater than 1	> 100 µM	good solubility in water	2%	675 nm	117 ns	77%	notably reduced	over 80%	–
[Os(Bphen)2(bpy-(NHCH2CH2NH2)2-L2)]2+(2PF6-).(L= N4-Succinoylsulfanilamide) [complex 12]	greater than 1	> 100 µM	good solubility in water	0%	–	–	–	notably reduced	over 80%	1.3 times
[Ru(Bphen)2(bpy-(NH 2)2)]2+(2PF6-) [complex 3]	–	> 100 µM	–	–	–	–	–	negligible	–	–
[Os(Bphen)2(bpy-(NH2)2)]2+(2PF6-) [complex 9]	–	> 30 µM	–	–	–	–	–	negligible	–	notably reduced cellular uptake under hypoxic conditions
[Cl][Ru][Cl].c1ccc(-c2ccccn2)nc1.c1ccc(-c2ccccn2)nc1.c1ccc(-c2ccccn2)nc1 [Ru(bpy)3, [Ru(bpy)3]Cl2, reference compound]	–	–	–	8%	608 nm	159 ns	77%	–	–	–
[Os(Bphen)2(bpy-(NHCH2CH2NH2)2-L)]2+(2PF6-).(L= N4-Succinoylsulfanilamide) [complex 11]	greater than 1	> 100 µM	good solubility in water	0%	–	–	–	notably reduced	–	–
[Ru(Bphen)2(bpy-(NH CH 2CH2NH2)2-L)]2+(2PF6-).(L= N4-Succinoylsulfanilamide) [complex 5]	–	> 100 µM	good solubility in water	2%	674 nm	122 ns	77%	notably reduced	–	–
